Results published in ChEMBL document CHEMBL4038284, “Synthesis of novel quinoline-based 4,5-dihydro-1H-pyrazoles as potential anticancer, antifungal, antibacterial and antiprotozoal agents” (Eur J Med Chem, 2017).
Converted amounts (≈) assume the structure as drawn. The source made the active and inactive calls. The calls are words filed in the database; no cut-off is given here.

Columns and labels:
[1] = system: NCI-H322M; assay: Growth inhibition of human NCI-H322M cells at 10 uM incubated for 48 hrs by sulforhodamine B assay; type: functional, cell-based
Method in brief: (§1)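 NCI 60-line panel, single 10 μM dose. Cells were grown in RPMI-1640 with 5% FBS and 2 mM L-glutamine and pre-incubated 24 h before compound addition (DMSO stock). Exposure was 48 h at 37 °C, 5% CO2. Cells were fixed with cold TCA (10% final), stained with 0.4% SRB, bound dye dissolved in 10 mM Tris base, A515 read. Growth was taken relative to time-zero and untreated control plates.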

[2] = system: SF-268; assay: Growth inhibition of human SF268 cells at 10 uM incubated for 48 hrs by sulforhodamine B assay; type: functional, cell-based; method in brief: as §1
[3] = system: LOX IMVI; assay: Growth inhibition of human LOXIMVI cells at 10 uM incubated for 48 hrs by sulforhodamine B assay; type: functional, cell-based; method in brief: as §1
[4] = system: RPMI-8226; assay: Growth inhibition of human RPMI8226 cells incubated for 48 hrs by sulforhodamine B assay; type: functional; conditions: RPMI-8226, 48 h; for CC50: read-out: LC50 (the source's name)
Method in brief: (§2)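 NCI 60-line screen. Cells in RPMI-1640 with 5% FBS and 2 mM L-glutamine, preincubated 24 h, then time-zero plates TCA-fixed. Compounds from DMSO stocks given at five final concentrations (100, 10, 1.0, 0.1, 0.01 µM) for 48 h at 37 °C, 5% CO2. Cells fixed with 10% TCA, SRB-stained, read at 515 nm. GI50 is the concentration giving 50% lower net protein increase versus control.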

[5] = system: HOP-62; assay: Growth inhibition of human HOP62 cells incubated for 48 hrs by sulforhodamine B assay; type: functional; conditions: HOP-62, 48 h; for CC50: read-out: LC50 (the source's name)
Method in brief: (§3)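 NCI five-dose SRB assay (100, 10, 1.0, 0.1, 0.01 µM) with 48 h exposure in RPMI-1640 with 5% FBS and 2 mM L-glutamine. Cells fixed with TCA and stained with SRB, read at 515 nm. GI50 is the concentration where [(Ti−Tz)/(C−Tz)]×100 = 50.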

[6] = system: HOP-92; assay: Growth inhibition of human HOP92 cells incubated for 48 hrs by sulforhodamine B assay; type: functional; conditions: HOP-92, 48 h
Method in brief: (§4)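 Five-dose NCI SRB assay at 100, 10, 1.0, 0.1 and 0.01 μM for 48 h at 37 °C, 5% CO2. Medium was RPMI-1640 with 5% FBS and 2 mM glutamine. Time-zero plates were TCA-fixed at compound addition, A515 read after SRB staining. GI50 was solved from [(Ti−Tz)/(C−Tz)]×100 = 50. Values beyond the tested range are given as > or <.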

[7] = system: NCI-H23; assay: Growth inhibition of human NCI-H23 cells incubated for 48 hrs by sulforhodamine B assay; type: functional; conditions: NCI-H23, 48 h; for CC50: read-out: LC50 (the source's name); method in brief: as §4
[8] = system: HCT-116; assay: Growth inhibition of human HCT116 cells incubated for 48 hrs by sulforhodamine B assay; type: functional; conditions: HCT-116, 48 h; method in brief: as §3
[9] = system: HT-29; assay: Growth inhibition of human HT-29 cells incubated for 48 hrs by sulforhodamine B assay; type: functional; conditions: HT-29, 48 h; method in brief: as §4
[10] = system: SF-268; assay: Growth inhibition of human SF268 cells incubated for 48 hrs by sulforhodamine B assay; type: functional; conditions: SF-268, 48 h; method in brief: as §4
[11] = system: SF-539; assay: Growth inhibition of human SF539 cells incubated for 48 hrs by sulforhodamine B assay; type: functional; conditions: SF-539, 48 h; for CC50: read-out: LC50 (the source's name)
Method in brief: (§5)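 NCI-60 panel cells grown in RPMI-1640 with 5% FBS and 2 mM L-glutamine, preincubated 24 h at 37 °C/5% CO2. Time-zero plates were TCA-fixed at compound addition. DMSO stocks were diluted in medium and tested at five final concentrations (100, 10, 1.0, 0.1, 0.01 µM) for 48 h. Cells were TCA-fixed, stained with SRB and read at 515 nm. GI50 = 50% lower net protein increase versus control.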

[12] = system: LOX IMVI; assay: Growth inhibition of human LOXIMVI cells incubated for 48 hrs by sulforhodamine B assay; type: functional; conditions: for CC50: read-out: LC50 (the source's name); method in brief: as §4
[13] = system: UACC-257; assay: Growth inhibition of human UACC257 cells incubated for 48 hrs by sulforhodamine B assay; type: functional; conditions: UACC-257, 48 h; for CC50: read-out: LC50 (the source's name); method in brief: as §5
[14] = system: OVCAR-4; assay: Growth inhibition of human OVCAR4 cells incubated for 48 hrs by sulforhodamine B assay; type: functional; conditions: OVCAR-4, 48 h; for CC50: read-out: LC50 (the source's name); method in brief: as §4
[15] = system: OVCAR-5; assay: Growth inhibition of human OVCAR5 cells incubated for 48 hrs by sulforhodamine B assay; type: functional; conditions: OVCAR-5, 48 h; for CC50: read-out: LC50 (the source's name); method in brief: as §2
[16] = system: ACHN; assay: Growth inhibition of human ACHN cells incubated for 48 hrs by sulforhodamine B assay; type: functional; conditions: for CC50: read-out: LC50 (the source's name); method in brief: as §2
[17] = system: SN12C; assay: Growth inhibition of human SN12C cells incubated for 48 hrs by sulforhodamine B assay; type: functional; method in brief: as §5
[18] = system: TK-10; assay: Growth inhibition of human TK10 cells incubated for 48 hrs by sulforhodamine B assay; type: functional; conditions: TK-10, 48 h; for CC50: read-out: LC50 (the source's name); method in brief: as §2
[19] = system: PC-3; assay: Growth inhibition of human PC3 cells incubated for 48 hrs by sulforhodamine B assay; type: functional; conditions: PC-3, 48 h; for CC50: read-out: LC50 (the source's name); method in brief: as §4
[20] = system: T47D; assay: Growth inhibition of human T47D cells incubated for 48 hrs by sulforhodamine B assay; type: functional; conditions: for CC50: read-out: LC50 (the source's name); method in brief: as §5
[21] = system: Candida albicans; assay: Growth inhibition of Candida albicans ATCC 10231 at 125 ug/ml incubated for 48 hrs under dark condition by broth microdilution method relative to control; type: functional; conditions: ATCC 10231, 48 h, read-out: GI
Method in brief: (§6)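 CLSI M27-A3 broth microdilution in RPMI-1640, DMSO ≤1%. Inoculum 1-5 × 10^3 CFU/mL. Incubated 48 h at 30 °C, dark. % inhibition = 100 − (OD405 test − sterility control)/(OD405 growth control − sterility control), with growth and sterility control wells. Triplicate.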

[22] = system: Cryptococcus neoformans; assay: Growth inhibition of Cryptococcus neoformans ATCC 32264 at 125 ug/ml incubated for 48 hrs under dark condition by broth microdilution method relative to control; type: functional; conditions: ATCC 32264, 48 h, read-out: GI; method in brief: as §6
[23] = system: Staphylococcus aureus; assay: Antibacterial activity against methicillin-resistant Staphylococcus aureus ATCC 43300 after 24 hrs by resazurin dye based microdilution assay; type: functional; conditions: ATCC 43300, 24 h
Method in brief: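 Broth microdilution in Mueller Hinton broth, inoculum 5 × 10^5 – 8 × 10^5. Compound stocks diluted in MHB with 5% DMSO and 0.1% Tween 80. Incubation 24 h at 35-37 °C. MIC is the lowest concentration with visible growth inhibition and/or by resazurin (1 mg/mL) read-out. Gentamicin as control. Run in duplicate, replicated at least three times.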

[24] = read-out: LC50 (the source's name)

| SMILES | growth inhibition (GI) [1] | growth inhibition (GI) [2] | growth inhibition (GI) [3] | GI50 [4] | CC50 [4] | GI50 [5] | CC50 [5] | GI50 [6] | LC50 (concentration giving 50% net cell kill) [6] | GI50 [7] | CC50 [7] | GI50 [8] | LC50 (concentration killing 50% of cells) [8] | GI50 [9] | LC50 [9] | GI50 [10] | GI50 [11] | inhibition of growth at 125 µg/mL [21] | inhibition of growth at 125 µg/mL [22] | MIC [23] | other results |
| --- | --- | --- | --- | --- | --- | --- | --- | --- | --- | --- | --- | --- | --- | --- | --- | --- | --- | --- | --- | --- | --- |
| COc1cc(C(=O)/C=C/c2cccc(Nc3ccnc4cc(Cl)ccc34)c2)cc(OC)c1OC | Active | Active | Active | 0.31 µM | > 100 µM | 0.68 µM | 6.06 µM | 1.47 µM | > 100 µM | 1.67 µM | 8.1 µM | 0.35 µM | 3.98 µM | 0.32 µM | 5.51 µM | 1.24 µM | 1.36 µM | 10.7% | 6.74% | > 1000 µg/mL | CC50 [11]: 5.27 µM; GI50 [12]: 0.37 µM; CC50 [12]: 3.95 µM; GI50 [13]: 1.43 µM; CC50 [13]: 6.53 µM; GI50 [14]: 1.26 µM; CC50 [14]: 5.26 µM; GI50 [15]: 1.7 µM; CC50 [15]: 6.37 µM; GI50 [16]: 1.24 µM; CC50 [16]: 4.99 µM; GI50 [17]: 1.16 µM; GI50 [18]: 1.45 µM; CC50 [18]: 6.11 µM; GI50 [19]: 1.48 µM; CC50 [19]: > 100 µM; GI50 [20]: 1.22 µM; CC50 [20]: 8.26 µM |
| COc1ccc(C2=NN(C=O)C(c3cccc(Nc4ccnc5cc(Cl)ccc45)c3)C2)cc1 (stereo unspecified) | Active | Active | Active | 1.36 µM | > 100 µM | 2.11 µM | 67.7 µM | 3.41 µM | > 100 µM | 1.87 µM | > 100 µM | 1.84 µM | 24.3 µM | 1.65 µM | 67.4 µM | 4.79 µM | 2.34 µM | 28% | 52.5% | > 1000 µg/mL | CC50 [10, 24]: > 100 µM; CC50 [11]: 39.7 µM; GI50 [12]: 2.52 µM; CC50 [12]: 39 µM; GI50 [13]: 3.06 µM; CC50 [13]: > 100 µM; GI50 [14]: 1.54 µM; CC50 [14]: > 100 µM; GI50 [15]: 11.3 µM; CC50 [15]: > 100 µM; GI50 [16]: 4.59 µM; CC50 [16]: > 100 µM; GI50 [17]: 4.45 µM; CC50 [17, 24]: > 100 µM; GI50 [18]: 4.24 µM; CC50 [18]: 61.7 µM; GI50 [19]: 2.87 µM; CC50 [19]: > 100 µM; GI50 [20]: 1.39 µM; CC50 [20]: > 100 µM |
| O=Cc1cccc(Nc2ccnc3cc(Cl)ccc23)c1 | – | – | – | – | – | – | – | – | – | – | – | – | – | – | – | – | – | 34.8% | 38.5% | 500 µg/mL (≈ 1770 µM) | – |
